From ChEMBL document CHEMBL1152226 (Bioorg Med Chem, 2008)

Experiments:
[1] = molecular target: Inosine-5'-monophosphate dehydrogenase 1 (Homo sapiens, UniProt P20839); test: Inhibition of human IMPDH1
In short: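 Run in duplicate with IMPDH type 1 (100 nM; line 2) or type 2 (30 nM; line 3) in 50 mM Tris pH 8.0, 100 mM KCl, 1 mM DTT, with IMP and NAD substrates. Inhibitors were added from DMSO to 1% final. At 25 °C, NADH formation was followed at 340 nm. Ki(app) came from fitting steady-state velocities versus inhibitor concentration to the Morrison equation.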

[2] = molecular target: Inosine-5'-monophosphate dehydrogenase 2 (Homo sapiens, UniProt P12268); test: Inhibition of human IMPDH2
K562 = test: Antiproliferative activity against human K562 cells after 72 hrs by MTS assay; format: functional, cell-based
[3] = Selectivity ratio of IC50 for human K562 cells to Ki for human IMPDH2; format: ADME, cell-based

Inosine-5'-monophosphate dehydrogenase 1, sequence (P20839 whole entry): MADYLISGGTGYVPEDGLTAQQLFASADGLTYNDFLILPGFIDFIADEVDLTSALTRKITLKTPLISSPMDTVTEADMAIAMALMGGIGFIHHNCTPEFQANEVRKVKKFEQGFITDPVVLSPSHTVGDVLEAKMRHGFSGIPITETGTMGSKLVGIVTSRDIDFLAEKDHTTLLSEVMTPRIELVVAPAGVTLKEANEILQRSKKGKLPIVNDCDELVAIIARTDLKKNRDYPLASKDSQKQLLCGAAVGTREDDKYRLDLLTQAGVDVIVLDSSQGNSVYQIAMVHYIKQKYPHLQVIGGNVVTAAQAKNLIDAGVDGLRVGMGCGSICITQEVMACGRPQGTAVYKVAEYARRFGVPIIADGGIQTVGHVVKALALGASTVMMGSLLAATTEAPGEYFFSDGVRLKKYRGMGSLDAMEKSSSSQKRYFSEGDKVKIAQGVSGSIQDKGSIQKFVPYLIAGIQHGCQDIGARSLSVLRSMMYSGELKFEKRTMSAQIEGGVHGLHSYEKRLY

| Ki [1] | Ki [2] | IC50 (K562; Homo sapiens, K562, 72 h) | IC50 (K562; k562) | SMILES | Ratio [3] |
| --- | --- | --- | --- | --- | --- |
| 42.8 µM | 14.3 µM | > 100 µM | – | COc1cc(C/C=C(\C)CCC(=O)O)ccc1-c1cnco1 | – |
| 20.8 µM | 8.7 µM | > 100 µM | – | COc1ccc(C/C=C(\C)CCC(=O)O)cc1-c1cnco1 | – |
| > 100 µM | > 100 µM | – | – | COc1c(C/C=C(\C)CCC(=O)O)cc(-c2cnco2)c(OC)c1C | – |
| 97.3 µM | 30.1 µM | 71 µM | – | COc1cc(OC)c(-c2cnco2)cc1C/C=C(/C)CCC(=O)O | – |
| 16 µM | 4.3 µM | 56 µM | – | COc1cc(OC)c(-c2cnco2)cc1C/C=C(\C)CCC(=O)O (stereo in doubt; 3) | 10 |
| 10.3 µM | 2.3 µM | – | 88 µM | COc1cc(OC)c(-c2cnco2)cc1C/C=C(\C)CCC(=O)O (stereo in doubt; 3-E) | – |
